Assay results as given in ChEMBL document CHEMBL2396530, “In vitro and in vivo evaluation of polymethylene tetraamine derivatives as NMDA receptor channel blockers” (Bioorg Med Chem Lett, 2013).
Calls of active or inactive are those of the source. The rule behind the calls is not given here.

Experiments:
Mus musculus [1] = experiment: Antithrombotic activity in photochemically-induced thrombosis C57B/L mouse model assessed as decrease in brain infarction size at 1 to 10 mg/kg, iv after 24 hrs; format: functional, organism-based
[2] = molecular target: Glutamate NMDA receptor; GRIN1/GRIN2A (Homo sapiens, UniProt Q05586+Q12879); experiment: Antagonist activity at recombinant GluN1/GluN2A receptor (unknown origin) expressed in Xenopus laevis oocytes assessed as inhibition of glycine/glutamate-induced inward current at -70mV by two-electrode voltage clamp assay; format: cell-based, Oocyte
How it was run: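 Xenopus oocytes injected with GluN1 plus GluN2A cRNA at 1:5 ratio (0.1–4 ng GluN1 plus 0.5–20 ng GluN2A). Two-electrode voltage clamp at -70 mV. Receptors activated by superfusing glycine and glutamate (10 µM). Inward currents recorded. Concentration–inhibition curves built from 5 concentrations per compound to give IC50.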

Mus musculus [3] = experiment: Antithrombotic activity in photochemically-induced thrombosis C57B/L mouse model assessed as decrease in brain infarction size at 0.4 mg/kg, iv after 24 hrs; format: functional, organism-based; set-up: dose 0.4 mg/kg
Mus musculus [4] = experiment: Antithrombotic activity in photochemically-induced thrombosis C57B/L mouse model assessed as decrease in brain infarction size at 10 mg/kg, iv after 24 hrs; format: functional, organism-based; set-up: dose 10 mg/kg

Sequence of Glutamate NMDA receptor; GRIN1/GRIN2A (Q12879 whole entry, other chains not shown): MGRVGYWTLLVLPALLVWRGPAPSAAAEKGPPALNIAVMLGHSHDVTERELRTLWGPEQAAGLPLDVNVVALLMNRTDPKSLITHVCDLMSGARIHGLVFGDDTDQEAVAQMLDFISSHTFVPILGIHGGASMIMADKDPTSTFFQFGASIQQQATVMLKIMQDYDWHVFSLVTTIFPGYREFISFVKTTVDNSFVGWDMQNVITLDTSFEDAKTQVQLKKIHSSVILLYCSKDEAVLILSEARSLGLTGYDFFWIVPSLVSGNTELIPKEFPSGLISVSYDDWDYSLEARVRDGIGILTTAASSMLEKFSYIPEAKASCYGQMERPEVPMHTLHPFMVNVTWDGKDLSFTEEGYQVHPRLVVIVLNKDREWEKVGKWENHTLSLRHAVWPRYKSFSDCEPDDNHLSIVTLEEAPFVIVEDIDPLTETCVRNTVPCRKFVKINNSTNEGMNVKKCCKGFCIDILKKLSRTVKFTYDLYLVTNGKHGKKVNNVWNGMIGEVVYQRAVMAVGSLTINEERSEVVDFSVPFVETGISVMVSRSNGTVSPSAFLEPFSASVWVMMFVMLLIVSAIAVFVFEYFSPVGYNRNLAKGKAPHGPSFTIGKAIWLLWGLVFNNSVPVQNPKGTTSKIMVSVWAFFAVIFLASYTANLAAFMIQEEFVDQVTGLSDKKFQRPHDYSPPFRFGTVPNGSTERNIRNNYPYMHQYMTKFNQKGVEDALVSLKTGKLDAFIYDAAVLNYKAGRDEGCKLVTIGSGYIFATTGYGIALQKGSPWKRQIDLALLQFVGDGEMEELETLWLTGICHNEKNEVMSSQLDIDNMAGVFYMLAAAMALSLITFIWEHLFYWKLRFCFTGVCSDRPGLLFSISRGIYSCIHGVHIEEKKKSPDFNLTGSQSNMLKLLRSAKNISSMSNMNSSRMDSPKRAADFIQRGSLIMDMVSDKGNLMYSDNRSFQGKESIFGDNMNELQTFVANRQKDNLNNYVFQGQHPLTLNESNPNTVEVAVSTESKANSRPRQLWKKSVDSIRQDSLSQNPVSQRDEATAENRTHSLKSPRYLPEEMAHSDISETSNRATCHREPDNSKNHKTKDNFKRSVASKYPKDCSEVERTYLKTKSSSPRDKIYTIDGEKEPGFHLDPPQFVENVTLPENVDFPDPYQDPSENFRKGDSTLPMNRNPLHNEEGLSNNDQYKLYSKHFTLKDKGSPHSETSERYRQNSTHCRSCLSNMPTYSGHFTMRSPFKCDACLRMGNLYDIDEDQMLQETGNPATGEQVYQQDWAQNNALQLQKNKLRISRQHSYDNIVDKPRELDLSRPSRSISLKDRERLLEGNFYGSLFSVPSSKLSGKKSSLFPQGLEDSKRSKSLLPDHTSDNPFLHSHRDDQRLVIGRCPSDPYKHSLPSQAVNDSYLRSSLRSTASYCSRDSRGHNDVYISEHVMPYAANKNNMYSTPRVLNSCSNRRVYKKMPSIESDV

`c1ccc(C(CNCCCCCCNCCCCCCCCNCCCCCCNCC(c2ccccc2)c2ccccc2)c2ccccc2)cc1` was tested, and the Activity (Mus musculus [1]) was “inactive” and the IC50 [2] was 11 nM.
`COc1ccccc1CNCCCCCCNCCCCCCCCNCCCCCCNCc1ccccc1OC` [METHOCTRAMINE] was tested, and the Activity (Mus musculus [1]) was “inactive” and the IC50 [2] was 138 nM.
`COc1ccccc1CNCCCCCNCCCCCCNCCCCCNCc1ccccc1OC` was tested, and the Activity (Mus musculus [3]) was “Active” and the IC50 [2] was 315 nM.
With `COc1ccccc1CNCCCCCNCCCCCCCCCCNCCCCCNCc1ccccc1OC` the Activity (Mus musculus [1]) was “inactive” and the IC50 [2] was 89.3 nM.
In the case of `COc1ccccc1CNCCCCCCCCNCCCCCCNCCCCCCCCNCc1ccccc1OC`, the Activity (Mus musculus [1]) is reported as “inactive” and the IC50 [2] is reported as 257 nM.
With `CC12CC3CC(C)(C1)CC(N)(C3)C2` the Activity (Mus musculus [4]) was “Active”.
For `c1ccc(C(CNCCCCCCNCCCCCCCCCCCCNCCCCCCNCC(c2ccccc2)c2ccccc2)c2ccccc2)cc1`, the Activity (Mus musculus [1]) was “inactive” and the IC50 [2] was 4.2 nM.
